Data as given in ChEMBL document CHEMBL1123042, “Ring-substituted 1,1,2,2-tetraalkylated 1,2-bis(hydroxyphenyl)ethanes. 4. Synthesis, estrogen receptor binding affinity, and evaluation of antiestrogenic and mammary tumor inhibiting activity of symmetrically disubstituted 1,1,2,2-tetramethyl-1,2-bis(hydroxyphenyl)ethanes” (1985).
“And” between values parts separate entries of the source, which are not always exact repeats. Equal entries are not always repeated.

Columns and labels:
[1] = target: Estrogen receptor (Bos taurus) (UniProt Q9XSB5+P49884); assay: Relative binding affinity for calf uterine estrogen receptor compared to [3H]estradiol; format: protein assay
Procedure, shortened: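 Competition binding with calf uterine cytosol and [3H]estradiol, incubated 16 h at 4 °C and stopped with dextran-coated charcoal. Supernatant radioactivity counted after centrifugation. Six competitor concentrations spanned 50% displacement on a semilog plot. RBA = (molar E2 concentration / competitor concentration each giving 50% reduction of bound [3H]E2) × 100.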

[2] = target: T1, Estrogen receptor (Mus musculus) (UniProt O08537+P19785); assay: Uterotrophic effect in mice at 1000 ug; format: functional, tissue-based; conditions: Uterus
T1 sequence (O08537 whole entry, looked up): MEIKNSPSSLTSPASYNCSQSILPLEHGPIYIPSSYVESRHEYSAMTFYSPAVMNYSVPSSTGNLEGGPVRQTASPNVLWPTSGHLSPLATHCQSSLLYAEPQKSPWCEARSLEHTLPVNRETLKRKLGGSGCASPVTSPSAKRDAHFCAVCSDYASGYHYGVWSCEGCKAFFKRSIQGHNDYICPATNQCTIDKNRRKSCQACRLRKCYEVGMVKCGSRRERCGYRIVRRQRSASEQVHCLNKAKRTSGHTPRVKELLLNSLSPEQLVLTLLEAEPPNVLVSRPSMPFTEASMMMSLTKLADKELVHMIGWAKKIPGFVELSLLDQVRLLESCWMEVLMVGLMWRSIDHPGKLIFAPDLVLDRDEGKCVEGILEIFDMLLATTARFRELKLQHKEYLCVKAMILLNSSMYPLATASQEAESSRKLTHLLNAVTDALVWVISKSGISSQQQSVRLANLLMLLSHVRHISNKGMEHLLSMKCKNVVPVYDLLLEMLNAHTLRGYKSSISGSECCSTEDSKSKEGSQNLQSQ
T1 sequence (P19785 whole entry, looked up): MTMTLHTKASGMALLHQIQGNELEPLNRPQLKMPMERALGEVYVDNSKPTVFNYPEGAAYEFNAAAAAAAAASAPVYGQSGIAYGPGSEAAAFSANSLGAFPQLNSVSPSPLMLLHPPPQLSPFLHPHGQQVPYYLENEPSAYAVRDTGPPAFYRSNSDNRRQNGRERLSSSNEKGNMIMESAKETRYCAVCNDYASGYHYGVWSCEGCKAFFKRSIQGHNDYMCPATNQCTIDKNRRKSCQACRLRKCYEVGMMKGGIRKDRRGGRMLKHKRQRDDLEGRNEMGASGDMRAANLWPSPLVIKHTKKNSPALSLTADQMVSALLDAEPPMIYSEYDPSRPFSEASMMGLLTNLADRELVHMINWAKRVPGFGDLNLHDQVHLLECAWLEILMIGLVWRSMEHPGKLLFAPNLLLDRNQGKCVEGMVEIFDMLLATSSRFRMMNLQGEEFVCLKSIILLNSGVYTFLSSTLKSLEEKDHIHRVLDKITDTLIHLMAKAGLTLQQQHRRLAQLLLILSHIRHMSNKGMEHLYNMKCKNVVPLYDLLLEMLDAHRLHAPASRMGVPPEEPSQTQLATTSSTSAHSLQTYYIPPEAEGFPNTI
Procedure, shortened: (§1)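 Immature female NMRI mice, 20 days old (14.5 ± 1.2 g), 10 per randomized group. Received test compound subcutaneously in 0.1 mL olive oil daily for 3 days. Uteri removed 24 h after final dose, Bouin-fixed, washed, dried and weighed to measure stimulation of uterine growth.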

[3] = target: T1, Estrogen receptor (Mus musculus); assay: Uterotrophic effect in mice at 0 ug; format: functional, tissue-based; conditions: Uterus; procedure, shortened: as §1
[4] = target: T1, Estrogen receptor (Mus musculus); assay: Percent inhibition of estrone stimulated uterine growth in mice at 500 […]; format: functional
Procedure, shortened: (§2)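 Immature NMRI mice, 20 days old (14.5 ± 1.2 g), randomly grouped 10 per group. Given daily subcutaneous test compound in 0.1 mL olive oil for 3 days, together with estrone to stimulate uterine growth. Uteri taken 24 h after last injection, fixed in Bouin's solution, washed, dried and weighed. Read-out is inhibition of estrone-stimulated uterine growth.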

[5] = target: T1, Estrogen receptor (Mus musculus); assay: Uterotrophic effect in mice at 10 ug; format: functional, tissue-based; conditions: Uterus; procedure, shortened: as §1
[6] = target: T1, Estrogen receptor (Mus musculus); assay: Anti-uterotrophic effect in mice at 500 ug; format: functional; procedure, shortened: as §2
[7] = target: T1, Estrogen receptor (Mus musculus); assay: Anti-uterotrophic effect in mice at 5 ug; format: functional; procedure, shortened: as §2
[8] = target: T1, Estrogen receptor (Mus musculus); assay: Anti-uterotrophic effect in mice at 0 ug; format: functional; procedure, shortened: as §2
[9] = target: T1, Estrogen receptor (Mus musculus); assay: Uterotrophic effect in mice at 1 ug; format: functional, tissue-based; conditions: Uterus; procedure, shortened: as §1
[10] = target: T1, Estrogen receptor (Mus musculus); assay: Anti-uterotrophic effect in mice at 50 ug; format: functional; procedure, shortened: as §2
[11] = target: T1, Estrogen receptor (Mus musculus); assay: Uterotrophic effect in mice at 100 ug; format: functional, tissue-based; conditions: Uterus; procedure, shortened: as §1
[12] = target: T1, Estrogen receptor (Mus musculus); assay: Percent inhibition of estrone stimulated uterine growth in mice at 50 […]; format: functional; procedure, shortened: as §2
[13] = target: T1, Estrogen receptor (Mus musculus); conditions: Uterus
[14] = target: T1, Estrogen receptor (Mus musculus)
Rattus norvegicus [15] = assay: Percent change in tumor area in DMBA-induced carcinoma in rats after 28 day therapy at 5 mg/kg; format: functional
Rattus norvegicus [16] = assay: Percent change in tumor area in DMBA-induced carcinoma in rats after 28 day therapy at 2 mg/kg; format: functional
[17] = target: T1, Estrogen receptor (Mus musculus); assay: Percent inhibition of estrone stimulated uterine growth in mice at 10 […]; format: functional; procedure, shortened: as §2
Rattus norvegicus [18] = assay: Percent reduction in tumor size (<50%) in DMBA-induced mammary carcinoma in rats at 2 mg/kg/day; format: functional
[19] = target: T1, Estrogen receptor (Mus musculus); assay: Anti-uterotrophic effect in mice at 1 ug; format: functional; procedure, shortened: as §2
[20] = target: T1, Estrogen receptor (Mus musculus); assay: Percent inhibition of estrone stimulated uterine growth in mice at 100 […]; format: functional; procedure, shortened: as §2
Rattus norvegicus [21] = assay: Percent unchanged tumor size (51-150%) in DMBA-induced mammary carcinoma in rats at 5 mg/kg/day; format: functional
Rattus norvegicus [22] = assay: Percent increase in tumor size (>150%) in DMBA-induced mammary carcinoma in rats at 5 mg/kg/day; format: functional
Rattus norvegicus [23] = assay: Percent increase in tumor size (>150%) in DMBA-induced mammary carcinoma in rats at 2 mg/kg/day; format: functional
Rattus norvegicus [24] = assay: Percent remission in DMBA-Induced Mammary Carcinoma in rats at 5 mg/kg/day; format: functional
Rattus norvegicus [25] = assay: Percent change in body weight in DMBA-induced mammary carcinoma in rats after 7 day therapy at 5 mg/kg/day; format: functional
[26] = target: T1, Estrogen receptor (Mus musculus); assay: Anti-uterotrophic effect in mice at 10 ug; format: functional; procedure, shortened: as §2
Rattus norvegicus [27] = assay: Percent change in body weight in DMBA-induced mammary carcinoma in rats after 7 day therapy at 2 mg/kg/day; format: functional
[28] = target: T1, Estrogen receptor (Mus musculus); assay: Anti-uterotrophic effect in mice at 100 ug; format: functional; procedure, shortened: as §2
Rattus norvegicus [29] = assay: Percent unchanged tumor size (51-150%) in DMBA-induced mammary carcinoma in rats at 2 mg/kg/day; format: functional
[30] = target: T1, Estrogen receptor (Mus musculus); assay: Anti-uterotrophic effect in mice at 1000 ug; format: functional; procedure, shortened: as §2
[31] = target: T1, Estrogen receptor (Mus musculus); assay: Percent inhibition of estrone stimulated uterine growth in mice at 1000 […]; format: functional; procedure, shortened: as §2
Rattus norvegicus [32] = assay: Percent remission in DMBA-Induced Mammary Carcinoma in rats at 2 mg/kg/day; format: functional
[33] = target: T1, Estrogen receptor (Mus musculus); assay: Anti-uterotrophic effect in mice at 0.1 ug; format: functional; procedure, shortened: as §2
Rattus norvegicus [34] = assay: ercent reduction in tumor size (<50%) in DMBA-induced mammary carcinoma in rats at 5 mg/kg/day; format: functional
[35] = target: T1, Estrogen receptor (Mus musculus); assay: Uterotrophic effect in mice at 24 ug; format: functional, tissue-based; conditions: Uterus; procedure, shortened: as §1
[36] = target: T1, Estrogen receptor (Mus musculus); assay: Uterotrophic effect in mice at 80 ug; format: functional, tissue-based; conditions: Uterus; procedure, shortened: as §1
[37] = target: T1, Estrogen receptor (Mus musculus); assay: Uterotrophic effect in mice at 8 ug; format: functional, tissue-based; conditions: Uterus; procedure, shortened: as §1
[38] = target: T1, Estrogen receptor (Mus musculus); assay: Uterotrophic effect in mice at 250 ug; format: functional, tissue-based; conditions: Uterus; procedure, shortened: as §1
[39] = target: T1, Estrogen receptor (Mus musculus); assay: Percent inhibition of estrone stimulated uterine growth in mice at 5 […]; format: functional; procedure, shortened: as §2
Rattus norvegicus [40] = assay: Percent reduction in tumor size (<50%) in DMBA-induced mammary carcinoma in rats at 5 mg/kg/day; format: functional

| relative binding affinity (RBA) [1] | Effect [2] | Effect [3] | Effect [5] | Effect [6] | Effect [8] | Effect [9] | Effect [10] | Effect [11] | Structure (SMILES) | also measured |
| --- | --- | --- | --- | --- | --- | --- | --- | --- | --- | --- |
| 0.01 | – | – | – | – | – | – | – | – | CC(C)(c1cc(O)cc(Cl)c1)C(C)(C)c1cc(O)cc(Cl)c1 | – |
| 3.4 | 35.2 | 13.7 | 51.5 | 35.2 | 13.7 | 35.8 | 38.9 | 32.7 | CC(C)(c1ccc(O)cc1Cl)C(C)(C)c1ccc(O)cc1Cl | inhibition [4]: 29%; Effect [7]: 48.4; inhibition [12]: 17% |
| 0.45 | – | – | – | – | – | – | – | – | COc1cc(O)ccc1C(C)(C)C(C)(C)c1ccc(O)cc1OC | – |
| – | – | – | – | – | – | – | – | – | C[C@]12CC[C@@H]3c4ccc(O)cc4CC[C@H]3[C@@H]1CCC2=O | uterine weight [13]: 45.3 mg/100 g; uterine weight [14]: 47.8 mg/100 g |
| 6.4 | 38.5 | 16.4 | 38.8 | – | 13.8 | 27 | – | 42.6 | CC(C)(c1ccc(O)cc1F)C(C)(C)c1ccc(O)cc1F | Change of area (Rattus norvegicus [15]): -47%; Change of area (Rattus norvegicus [16]): 22%; inhibition [17]: 20%; Change of size (Rattus norvegicus [18]): 4%; Effect [19]: 49.9; inhibition [20]: 35%; Change of size (Rattus norvegicus [21]): 3%; Change of size (Rattus norvegicus [22]): 13%; Change of size (Rattus norvegicus [23]): 18%; Remission (Rattus norvegicus [24]): 74%; Change of weight (Rattus norvegicus [25]): -4%; Effect [26]: 41; Change of weight (Rattus norvegicus [27]): -3.1%; Effect [28]: 35.9; Change of size (Rattus norvegicus [29]): 14%; Effect [30]: 34.2; inhibition [31]: 40%; Remission (Rattus norvegicus [32]): 64%; Effect [33]: 47.7; Change of size (Rattus norvegicus [34]): 10% |
| 3.6 | 14.3 | 9.2 | – | – | – | – | – | – | CC(C)(c1ccc(O)cc1)C(C)(C)c1ccc(O)cc1 | Effect [35]: 15.7; Effect [36]: 15.8; Effect [37]: 10.6; Effect [38]: 13.3 |
| < 0.01 | – | – | – | – | – | – | – | – | COc1ccc(O)cc1C(C)(C)C(C)(C)c1cc(O)ccc1OC | – |
| 0.9 | – | – | – | – | – | – | – | – | Cc1ccc(O)cc1C(C)(C)C(C)(C)c1cc(O)ccc1C | – |
| 2.6 | 38 | 11.1 | 22.2 | 37.3 | 13.7 | 16.6 | 50 | 28 | Cc1cc(O)ccc1C(C)(C)C(C)(C)c1ccc(O)cc1C | inhibition [4]: 22%; Effect [7]: 51.2 |
| 3.5 | 35.7 | 11.1 | 22.6 | 37.8 | 13.7 | 14.7 | 44.2 and 34.9 | 33 | CC(C)(c1cc(O)ccc1Cl)C(C)(C)c1cc(O)ccc1Cl | Inhibition (alpha = 0.01) [4]: 27%; inhibition [39]: 7%; Inhibition (alpha = 0.01) [12]: 36% |
| 3 | 13.4 | 9.2 | – | – | – | – | – | – | CC(C)(c1cccc(O)c1)C(C)(C)c1cccc(O)c1 | Effect [35]: 15.7; Effect [36]: 15.4; Effect [37]: 9.8; Effect [38]: 14.6 |
| 4 | 35.6 | 9.7 | 16.6 | 32.5 | 13.7 | 15.4 | 37.2 | 22.6 | CC(C)(c1cc(O)ccc1F)C(C)(C)c1cc(O)ccc1F | Change of area (Rattus norvegicus [15]): 396%; Change of area (Rattus norvegicus [16]): 441%; inhibition [4]: 43%; Remission (Rattus norvegicus [18]): 7%; Change of size (Rattus norvegicus [21]): 7%; Change of size (Rattus norvegicus [40]): 4%; Change of size (Rattus norvegicus [22]): 89%; Change of size (Rattus norvegicus [23]): 77%; Effect [7]: 48.6; Remission (Rattus norvegicus [24]): 0%; Change of weight (Rattus norvegicus [25]): 2.9%; Change of weight (Rattus norvegicus [27]): 3.5%; Change of size (Rattus norvegicus [29]): 16%; Remission (Rattus norvegicus [32]): 0%; inhibition [12]: 29% |
